ChEMBL document CHEMBL1124173, “Enantiomers of 7-(2,3-epoxypropoxy)actinomycin D as dual-action DNA-acting antitumor agents” (J Med Chem, 1988)
Numbered stars: 1 amine (or outer) side, 2 acyl side, 3 side chain; on linkers, the order of the positions; unused ones are H or OH. Bridge positions count the residues as written; N and C are the ends. Square brackets hold non-standard residues; d marks the D form. Peptide text beside a SMILES is read from it. I, II: the chains in the order shown. Actinocin(1to9) = Cc1c2oc3c(C)ccc(C(=O)[*:2])c3nc-2c(C(=O)[*:1])c(N)c1=O; NMeV = CN[C@H](C(=O)O)C(C)C; Sar = CNCC(=O)O

Assays:
[1] = ratio of DNA to compound bound entirely by covalent bonding to DNA base.; format: functional
Summary of the method: (§1)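 [3H]Drug and purified calf thymus DNA dialyzed at 37 °C in Tris HCl buffer; complex twice ethanol-precipitated to remove unbound drug. Molar DNA/drug ratio calculated from drug bound only covalently to DNA bases.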

[2] = Molar ratio of DNA to total amount of compound that is bound both intercalatively and covalently to calf thymus DNA helix; format: functional
Summary of the method: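 [3H]Drug and purified calf thymus DNA dialyzed at 37 °C in Tris HCl pH 7.4 (20 mM per footnote; 25 mM in methods). Equilibrated complex precipitated twice with ethanol to remove unbound drug. Molar DNA/drug ratio based on total bound drug, intercalative plus covalent.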

L1210 [3] = test: 50% Inhibition of growth of L1210 cells in culture.; format: functional, Mus musculus; conditions: Mus musculus, L1210; read-out: ID50 (the source's name)
Summary of the method: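 L1210 leukemia cells growing actively in culture; ID50 is drug concentration (nM) giving 50% inhibition of growth relative to untreated L1210 cells.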

P388/ADR [4] = test: Antitumor activity measured as Median survival time in days against P388/ADR, in ip implanted CDF1 mice, treated ip, qd 1-9; format: functional, Mus musculus
Summary of the method: (§2)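 P388/ADR leukemia, a P388/S subline made resistant to intercalators, implanted ip in CDF1 mice. Drug given ip daily on days 1-9 at optimal dose. Read-out is median survival time of tumor-bearing mice and %ILS of treated dying animals versus controls. Survivors beyond 60 days are counted; 10 mice per group.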

P388/ADR [5] = test: Antitumor activity measured as %ILS against P388/ADR, in ip implanted CDF1 mice, treated ip, qd 1-9; format: functional, Mus musculus; summary of the method: as §2
Bos taurus = organism: Bos taurus; test: Thermal denaturation of calf thymus DNA measured as ΔTm; conditions: cattle, in vitro
Mus musculus [6] = test: Antitumor activity measured as % increase in life span, for iv administration of compound and sc inoculation of B16 melanoma.
Mus musculus [7] = test: Antitumor activity measured as median survival time, for iv administration and sc inoculation of B16 melanoma.
B16 = test: In vitro 50% Growth inhibition of sensitive B16 cells.; format: functional, Mus musculus; conditions: Mus musculus, B16; read-out: ID50 (the source's name)
Summary of the method: (§3)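 Actively growing tumor cells in vitro (actinomycin-resistant P388/ADR leukemia; sensitive B16 melanoma); ID50 is concentration (nM) needed for 50% growth inhibition.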

Mus musculus [8] = organism: Mus musculus; test: Antitumor activity measured as % increase in life span, against C26 colon carcinoma.; format: functional
Summary of the method: (§4)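 C26 primary colon carcinoma cells (trypan blue excluding, 2.5 × 10^5 cells/mouse) implanted in CDF1 mice on day 0. Drug given ip on days 1, 5 and 9 in 0.1 mL 5% v/v Me2SO-saline at optimal dose. Read-out is median survival time; %ILS is drug-treated over control, excluding survivors. Sixty-day survivors are counted.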

Mus musculus [9] = organism: Mus musculus; test: Antitumor activity measured as optimal dose, against C26 colon carcinoma.; format: functional
Summary of the method: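 Primary colon C26 carcinoma cells (trypan blue excluding, 2.5 × 10^5 cells/mouse) implanted in CDF1 mice on day 0. Drug given ip on days 1, 5 and 9 in 0.1 mL 5% v/v Me2SO-saline. Optimal dose in […]; %ILS and 60-day survivors scored.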

Mus musculus [10] = test: Antitumor activity measured as % increase in life span, for ip administration of compound and ip inoculation of B16 melanoma.; format: functional
Summary of the method: (§5)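 B16 brei (tumor weight/Hank's balanced salt solution 1:5, 0.2 mL) implanted sc or ip into groups of nine BDF1 mice on day 0. Drug given iv on day 1 (sc tumor) or ip on days 1, 5 and 9 (ip tumor), in 0.1 mL 5% v/v Me2SO-saline. Read-out is median survival time and %ILS versus untreated controls, excluding sixty-day survivors.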

P388/ADR [11] = test: Antitumor activity against P388/ADR, in ip implanted CDF1 mice, treated ip, qd 1-9 measured as optimal dose; format: functional, Mus musculus
Summary of the method: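 P388/ADR leukemia implanted ip in CDF1 mice; drugs given ip once daily on days 1-9. Optimal dose recorded alongside median survival time and % increase in median life span of treated dying mice versus controls; survivors counted as >60-day survivors per group of 10.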

L1210 [12] = test: Inhibition of synthesis of [methyl-14C] thymidine into DNA, in L1210 cells.; format: functional, cell-based, Mus musculus
Summary of the method: (§6)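 Actively growing L1210 cells in vitro. Incorporation of [5-3H]uridine into RNA, or [methyl-14C]thymidine into DNA, compared with untreated cells. IC50 is micromolar drug concentration giving 50% reduction in incorporation rate.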

Mus musculus [13] = organism: Mus musculus; test: percent increase in median life time (%ILS) measured in mice bearing leukemia L!210; format: functional
Summary of the method: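 CDF1 mice inoculated ip with 10^5 L1210 cells on day 0. Drug given ip on days 1, 5 and 9 at the optimal dose in mg/kg per injection. %ILS is the increase in median life span of treated dying animals versus untreated tumor-bearing mice. Over-60-day survivors are counted; 9 mice per group.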

Mus musculus [14] = organism: Mus musculus; test: Antitumor activity measured as median survival time, against C26 colon carcinoma.; format: functional; summary of the method: as §4
L1210 [15] = test: Inhibition of synthesis of [5-3H]-uridine into RNA in L1210 cells.; format: functional, cell-based, Mus musculus; summary of the method: as §6
P388/ADR [16] = test: In vitro 50% Growth inhibition of actinomycin resistant P388/ADR cells; format: functional, Mus musculus; conditions: Mus musculus, P388/ADR; read-out: ID50 (the source's name); summary of the method: as §3
Mus musculus [17] = organism: Mus musculus; test: Antitumor activity measured as optimal dose, for B16 melanoma.
L1210 [18] = test: Optimal dose per injection, administered ip on days 1, 5, and 9, ip inoculation with 10E5 L1210 cells per CDF1 mouse on day 0.; format: functional
Summary of the method: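 CDF1 mice inoculated ip with 10^5 L1210 cells on day 0; drugs given ip on days 1, 5 and 9. Optimal dose in mg/kg per injection. %ILS is increase in median life span of treated dying mice over untreated tumor-bearing mice; survivors counted beyond 60 days, 9 per group.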

Mus musculus [19] = test: Antitumor activity measured as median survival time, for ip administration and ip inoculation of B16 melanoma.; format: functional; summary of the method: as §5
[20] = Ratio of DNA to compound bound entirely by covalent bonding to DNA base.; format: functional; summary of the method: as §1
Mus musculus [21] = test: Antitumor activity measured as median survival time, for iv administration and sc inoculation of B16 melanoma.; remark: listed apart in the source

## Cc1c2oc3c(C)c(OCC4CO4)cc(C(=O)N[C@@H]4C(=O)N[C@@H](C(C)C)C(=O)N5CCC[C@H]5C(=O)N(C)CC(=O)N(C)[C@@H](C(C)C)C(=O)O[C@H]4C)c3nc-2c(C(=O)N[C@@H]2C(=O)N[C@@H](C(C)C)C(=O)N3CCC[C@H]3C(=O)N(C)CC(=O)N(C)[C@@H](C(C)C)C(=O)O[C@H]2C)c(N)c1=O (stereo in doubt)
[1]
  Ratio: 520
[2]
  Ratio: 32

## Cc1c2oc3c(C)ccc(C(=O)N[C@@H]4C(=O)N[C@H](C(C)C)C(=O)N5CCC[C@H]5C(=O)N(C)CC(=O)N(C)[C@@H](C(C)C)C(=O)O[C@@H]4C)c3nc-2c(C(=O)N[C@@H]2C(=O)N[C@H](C(C)C)C(=O)N3CCC[C@H]3C(=O)N(C)CC(=O)N(C)[C@@H](C(C)C)C(=O)O[C@@H]2C)c(N)c1=O [DACTINOMYCIN] (I: T[dV]P[Sar][NMeV] / II: T[dV]P[Sar][NMeV]; ester I:1-I:C, II:1-II:C; linker I:N-II:N via Actinocin(1to9))
L1210 [3]
  IC50: 60.1 nM
P388/ADR [4]
  MST: 12 days
P388/ADR [5]
  ILS: 33%
Bos taurus
  ΔTm: 7.1
Mus musculus [6]
  ILS: 36%
Mus musculus [7]
  MST: 45 days
B16
  IC50: 3 nM
Mus musculus [8]
  ILS: 52%
[2]
  Ratio: 26
Mus musculus [9]
  Dose: 0.3 mg/kg
Mus musculus [10]
  ILS: 52%
P388/ADR [11]
  Dose: 0.075 mg/kg
L1210 [12]; Mus musculus, L1210
  IC50: 380 nM
Mus musculus [13]
  ILS: 55%
Mus musculus [14]
  MST: 33.5 days
L1210 [15]; Mus musculus, L1210
  IC50: 19 nM
P388/ADR [16]
  IC50: 2500 nM
Mus musculus [17]
  Dose: 0.9 mg/kg
L1210 [18]
  Dose: 0.025 mg/kg
Mus musculus [19]
  MST: 29 days

## Cc1c2oc3c(C)c(OCC4CO4)cc(C(=O)N[C@@H]4C(=O)N[C@H](C(C)C)C(=O)N5CCC[C@H]5C(=O)N(C)CC(=O)N(C)[C@@H](C(C)C)C(=O)O[C@@H]4C)c3nc-2c(C(=O)N[C@@H]2C(=O)N[C@H](C(C)C)C(=O)N3CCC[C@H]3C(=O)N(C)CC(=O)N(C)[C@@H](C(C)C)C(=O)O[C@@H]2C)c(N)c1=O (stereo in doubt)
Bos taurus
  ΔTm: 5
L1210 [12]; l1210
  IC50: 60 nM
L1210 [15]; l1210
  IC50: 50 nM

## Cc1c2oc3c(C)c(OC[C@H]4CO4)cc(C(=O)N[C@@H]4C(=O)N[C@@H](C(C)C)C(=O)N5CCC[C@H]5C(=O)N(C)CC(=O)N(C)[C@@H](C(C)C)C(=O)O[C@H]4C)c3nc-2c(C(=O)N[C@@H]2C(=O)N[C@@H](C(C)C)C(=O)N3CCC[C@H]3C(=O)N(C)CC(=O)N(C)[C@@H](C(C)C)C(=O)O[C@H]2C)c(N)c1=O
[1]
  Ratio: 500
[2]
  Ratio: 30

## Cc1c2oc3c(C)c(OCC4CO4)cc(C(=O)N[C@@H]4C(=O)N[C@@H](C(C)C)C(=O)N5CCC[C@H]5C(=O)N(C)CC(=O)N(C)[C@@H](C(C)C)C(=O)O[C@H]4C)c3nc-2c(C(=O)N[C@@H]2C(=O)N[C@@H](C(C)C)C(=O)N3CCC[C@H]3C(=O)N(C)CC(=O)N(C)[C@@H](C(C)C)C(=O)O[C@H]2C)c(N)c1=O (stereo in doubt; 3b)
[2]
  Ratio: 32
[20]
  Ratio: 480

## COc1cccc2c1C(=O)c1c(O)c3c(c(O)c1C2=O)C[C@@](O)(C(=O)CO)C[C@@H]3O[C@H]1C[C@H](N)[C@H](O)[C@H](C)O1 [DOXORUBICIN]
Mus musculus [6]
  ILS: 79%
Mus musculus [21]
  MST: 59 days
Mus musculus [8]
  ILS: 118%
Mus musculus [9]
  Dose: 2.5 mg/kg
Mus musculus [10]
  ILS: 224%
Mus musculus [14]
  MST: 48 days
Mus musculus [19]
  MST: 60 days
